Activity calls are given as the source filed them. No cut-off for these calls is given here.
Tests used:
Rattus norvegicus [1] = experiment: Minimum effective dose (MED) intraperitoneally in passive cutaneous anaphylaxis (PCA) model for 50% inhibition in Sprague-Dawley rat; assay type: functional; details: ip, read-out: MED
Summary of the method: (§1)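 Rat passive cutaneous anaphylaxis in Sprague-Dawley rats. Compounds given ip as a Klucel suspension at 5, 1.25 and/or 0.31 mg/kg (some at 10, 2.5 and 0.63 mg/kg ip), six animals per dose. MED is the lowest dose giving >50% inhibition with p ≤ 0.05 (Student's t test). Where data sufficed, ID50 with 95% confidence range was derived from experiments of six animals each.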

Rattus norvegicus [2] = organism: Rattus norvegicus; experiment: Minimum effective dose (MED) perorally in passive cutaneous anaphylaxis (PCA) model for 50% inhibition in Sprague-Dawley rat; assay type: functional; details: po, read-out: MED
Summary of the method: (§2)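 Sprague-Dawley rat passive cutaneous anaphylaxis with oral dosing of a Klucel suspension at 10, 5 and/or 2.5 mg/kg, six animals per dose. MED po is the lowest dose producing >50% inhibition at p ≤ 0.05 (Student's t test).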

Rattus norvegicus [3] = experiment: Concentration of compound intraperitoneally in passive cutaneous anaphylaxis (PCA) model for 50% inhibition in Sprague-Dawley rat; assay type: functional; details: ip, read-out: ID50 (the source's name); summary of the method: as §1
Rattus norvegicus [4] = organism: Rattus norvegicus; experiment: Concentration of compound perorally in passive cutaneous anaphylaxis (PCA) model for 50% inhibition in Sprague-Dawley rat; IN-Ineffective; assay type: functional, organism-based; summary of the method: as §2

| SMILES | minimal effective dose (Rattus norvegicus [1]) [mg/kg] | minimal effective dose (Rattus norvegicus [2]) [mg/kg] | ED50 (Rattus norvegicus [3]) [mg/kg] | ID50 (Rattus norvegicus [4]) |
| --- | --- | --- | --- | --- |
| O=C(Nc1nn[nH]n1)c1cc(=O)n2c(n1)oc1ccccc12 | 1.25 | > 10 |  |  |
| O=C([O-])c1cc(=O)c2c(OCC(O)COc3cccc4oc(C(=O)[O-])cc(=O)c34)cccc2o1.[Na+].[Na+] [CROMOLYN SODIUM] |  |  | 2.6 | inactive |
| Cn1c2ccccc2n2c(=O)cc(C(=O)Nc3nn[nH]n3)nc12 | 1.25 | 10 |  |  |
| O=C(Nc1nn[nH]n1)c1cnc2oc3ccccc3n2c1=O | 1.25 | 10 |  |  |
| O=C(O)c1cnc2oc3ccccc3n2c1=O | > 5 | > 10 |  |  |
| O=c1cc(-c2nn[nH]n2)nc2oc3ccccc3n12 | 1.25 | > 10 |  |  |
| O=c1cc(-c2nn[nH]n2)nc2sc3ccccc3n12 | 5 | > 10 |  |  |
| Cn1c2ccccc2n2c(=O)c(C(=O)O)cnc12 | 0.63 | > 10 |  |  |
| O=c1c(-c2nnn[nH]2)cnc2sc3ccccc3n12 | 1.25 | > 10 |  |  |
| Cn1c2ccccc2n2c(=O)c(-c3nnn[nH]3)cnc12 | 0.31 | 2.5 |  |  |
| O=c1c(-c2nnn[nH]2)cnc2oc3ccccc3n12 | 1.25 | 5 |  |  |
| O=C(O)c1cc(=O)n2c(n1)oc1ccccc12 | 5 | > 10 |  |  |
| Cn1c2ccccc2n2c(=O)c(C(=O)Nc3nn[nH]n3)cnc12 | 0.31 | > 10 |  |  |
| Cn1c2ccccc2n2c(=O)cc(-c3nn[nH]n3)nc12 | 5 |  |  |  |
| Cn1c2ccccc2n2c(=O)cc(C(=O)O)nc12 | > 5 | > 10 |  |  |
| O=C(O)c1cc(=O)n2c(n1)sc1ccccc12 | > 5 | > 10 |  |  |
| O=C(O)c1cnc2sc3ccccc3n2c1=O | > 5 | > 10 |  |  |
| O=C(Nc1nn[nH]n1)c1cnc2sc3ccccc3n2c1=O | 1.25 | > 10 |  |  |
| O=C(Nc1nn[nH]n1)c1cc(=O)n2c(n1)sc1ccccc12 | 1.25 | > 10 |  |  |
